Screening data deposited in PubChem by NMMLSC.
Most compounds without a hit are left out; they make up all but 2.3% or so of the library.
MEKK3 PB1 HTS = MEKK3-MEK5 PB1 interaction, increase or decrease. Q99759. actives 1.4% (n = 290,000). binding response (% of control), % at 10 µM. bead-based flow cytometry, Alexa488-MEK5 binding to MEKK3; actives lie on both sides; 0 = blocked by unlabeled MEK5, 100 = vehicle;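 active = binding response more than 3 SD above or below the average of its plate-row segment, actives on both sides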;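 note: Alexa488 bead fluorescence after subtracting the streptavidin-only scavenger bead signal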
Target sequence (Q99759 whole entry, looked up): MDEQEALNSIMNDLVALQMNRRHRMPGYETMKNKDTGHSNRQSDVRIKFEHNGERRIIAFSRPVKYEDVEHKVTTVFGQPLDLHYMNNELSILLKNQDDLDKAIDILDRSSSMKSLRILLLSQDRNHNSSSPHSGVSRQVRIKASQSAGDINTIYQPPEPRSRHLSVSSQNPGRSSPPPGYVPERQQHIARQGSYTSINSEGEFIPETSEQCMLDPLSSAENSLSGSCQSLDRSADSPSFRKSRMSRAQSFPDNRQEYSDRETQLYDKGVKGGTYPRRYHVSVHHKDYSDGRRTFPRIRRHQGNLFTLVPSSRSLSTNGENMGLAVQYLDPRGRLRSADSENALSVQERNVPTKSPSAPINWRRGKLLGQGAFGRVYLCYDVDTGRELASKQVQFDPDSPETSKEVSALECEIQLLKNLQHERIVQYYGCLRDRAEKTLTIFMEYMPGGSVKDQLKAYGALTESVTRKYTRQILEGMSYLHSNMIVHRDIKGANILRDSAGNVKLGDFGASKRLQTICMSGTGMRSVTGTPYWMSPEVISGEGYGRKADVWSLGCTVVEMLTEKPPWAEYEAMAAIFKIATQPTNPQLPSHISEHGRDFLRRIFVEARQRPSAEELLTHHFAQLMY
MEKK2wt PB1 HTS = raises or lowers MEK5 binding to wildtype human MEKK2 PB1 domain | bead flow cytometry, Alexa488-MEK5 binding to MEKK2 WT; actives lie on both sides | AID 1531 | Q9Y2U5 | binding response (% of control), % at 10 µM | actives 1.1% (n = 290,000); in the data active = binding response below about 67% or above about 130%
MEKK2 mut-MEK5 = signal of MEK5 binding to mutant human MEKK2 PB1 domain; percent response, % at 10 µM; actives 0.35% (n = 290,000); bead flow cytometry, Alexa488-MEK5 binding to MEKK2 mutant; in the data active = percent response above about 24%, passing the limit was not always enough
Arrestin-AP2 inh = blocks beta-arrestin peptide binding to AP2 adaptin; FITC-arrestin peptide / GST-AP2 beads, flow cytometry; AP2 beta2 appendage carries R879A mutation; inhibition, % at 10 µM; actives 0.31% (n = 340,000); AID 504490;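 active = inhibition above a set limit, near 3 SD of compounds lacking own fluorescence, cut at about 54% in these data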;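 note: plate controls were DMSO wells for no effect and 5 µM unlabelled arrestin peptide for full effect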
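System: GST-AP2 R879A glutathione beads. Medium: PBS with 0.05% Tween 20 and 0.1% BSA. Also added: FITC-arrestin peptide, 50 nM. Incubation: 12 min plus 1 h, RT. Measured by: high-throughput flow cytometry of beads, ex 488, em 535 nm. Evaluation: percent drop in bead-associated FITC signal.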
MEKK2wt confirm = raises or lowers MEK5 binding to wildtype human MEKK2, retest. shares compounds with MEKK3 PB1 HTS. bead flow cytometry, Alexa488-MEK5 binding to MEKK2 WT; actives lie on both sides. binding response (% of control), % at 10 µM. actives 2.4% (n = 5,900). AID 1892; in the data active = binding response below about 16% or above about 210%; inactive = in between
MEKK2mut confirm = signal of MEK5 binding to mutant human MEKK2, retest; actives 2% (n = 5,900); percent response, % at 10 µM; bead flow cytometry, Alexa488-MEK5 binding to MEKK2 mutant; shares compounds with MEKK3 PB1 HTS; AID 1893; in the data active = percent response mostly above about 71%, no sharp cut-off; inactive = mostly below about 38%;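 note: higher means compound restores mutant binding toward wildtype level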
MEKK3 confirm = confirmation of inhibitors of MEK5 binding to human MEKK3; shares compounds with MEKK3 PB1 HTS; bead flow cytometry, Alexa488-MEK5 binding to MEKK3; hits give low values; binding response (% of control), % at 10 µM; actives 1.8% (n = 5,900); AID 1894;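 active = binding response below 72% of control, or above a set upper limit, though filed actives all read lower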;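 note: 100% = DMSO only wells and 0% = binding blocked by excess unlabeled MEK5; lower values mean stronger disruption of MEK5 binding to MEKK3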
Active calls of the source: *; [ ] = remark or other dose.

For CCC(=Cc1ccc(CC)cn1)CC the results were MEKK3 PB1 HTS 72, MEKK2wt PB1 HTS 71, MEKK2 mut-MEK5 9 and Arrestin-AP2 inh -18.
For CC(OC(=O)Cc1coc2ccc3ccccc3c12)C(=O)NC(N)=O (stereo not given) the results were MEKK3 PB1 HTS 92, MEKK2wt PB1 HTS 95, MEKK2 mut-MEK5 -9 and Arrestin-AP2 inh 5.
For COc1c(/C=N/Nc2ccc(C(=O)O)cc2)c(CCN(C)C(C)=O)cc2c1OCO2 the results were MEKK3 PB1 HTS 94, MEKK2wt PB1 HTS 89, MEKK2 mut-MEK5 -15 and Arrestin-AP2 inh 3.
Screening Cn1ccnc1Sc1ccc(C=O)cc1[N+](=O)[O-] returned MEKK3 PB1 HTS 74*[inhibitor], MEKK2wt PB1 HTS 91, MEKK2 mut-MEK5 -2, Arrestin-AP2 inh 16, MEKK2wt confirm 94, MEKK2mut confirm -7 and MEKK3 confirm 96.
`COc1ccc(CC(=O)Nc2cc(C)ccn2)cc1` gave MEKK3 PB1 HTS 42*[inhibitor], MEKK2wt PB1 HTS 56, MEKK2 mut-MEK5 -15, Arrestin-AP2 inh 5, MEKK2wt confirm 89, MEKK2mut confirm 1 and MEKK3 confirm 94.
Screening Clc1cccc2c1CCN(Cc1nc(-c3cnccn3)no1)C2 returned MEKK3 PB1 HTS 111, MEKK2wt PB1 HTS 100, MEKK2 mut-MEK5 6 and Arrestin-AP2 inh 0.
Screening O=C(NCCc1c[nH]c2ccccc12)/C(=C\c1cccs1)NC(=O)c1ccccc1 returned MEKK3 PB1 HTS 41*[inhibitor], MEKK2wt PB1 HTS 96, MEKK2 mut-MEK5 -1, Arrestin-AP2 inh -6, MEKK2wt confirm 101, MEKK2mut confirm 1 and MEKK3 confirm 105.
Screening CN1CCN(NC(=S)NC(C)(C)CC(C)(C)C)CC1 returned MEKK3 PB1 HTS 58*[inhibitor], MEKK2wt PB1 HTS 77, MEKK2 mut-MEK5 -4, Arrestin-AP2 inh 24, MEKK2wt confirm 103, MEKK2mut confirm 3 and MEKK3 confirm 105.
Screening CCCC(C)NC(=O)COc1ccc(Sc2ccc(OCC(=O)NC(C)CCC)cc2)cc1 (stereo not given) returned MEKK3 PB1 HTS 137*, MEKK2wt PB1 HTS 104, MEKK2 mut-MEK5 0, Arrestin-AP2 inh 23, MEKK2wt confirm 100, MEKK2mut confirm -3 and MEKK3 confirm 96.
O=C(Nc1nnc(S(=O)(=O)N2CCCCCC2)s1)c1ccc(Cl)cc1 was read as MEKK3 PB1 HTS 101, MEKK2wt PB1 HTS 96, MEKK2 mut-MEK5 2 and Arrestin-AP2 inh 9.
`CCn1c(SCC(=O)N2CCCC2)nc2ccccc2c1=O` gave MEKK3 PB1 HTS 74*[inhibitor], MEKK2wt PB1 HTS 52*[inhibitor], MEKK2 mut-MEK5 5, Arrestin-AP2 inh -9, MEKK2wt confirm 105, MEKK2mut confirm 7 and MEKK3 confirm 109.
Screening O=Cc1ccc(OCc2nnsc2Cl)cc1 returned MEKK3 PB1 HTS 102, MEKK2wt PB1 HTS 98, MEKK2 mut-MEK5 -3 and Arrestin-AP2 inh -1.
For CCCCCCCCCCCCCCCCn1cc[n+](C)c1 the results were MEKK3 PB1 HTS 113, MEKK2wt PB1 HTS 213*, MEKK2 mut-MEK5 76*, Arrestin-AP2 inh 30, MEKK2wt confirm 148, MEKK2mut confirm 17 and MEKK3 confirm 100.
CCOC(=O)C1CCN(C(=O)COc2ccc(Cl)cc2)CC1 was read as MEKK3 PB1 HTS 103, MEKK2wt PB1 HTS 100, MEKK2 mut-MEK5 1 and Arrestin-AP2 inh 11.
Screening CN1CCN(c2ccc(NC(=O)c3ccc(-c4ccc(Br)cc4)o3)cc2)CC1 returned MEKK3 PB1 HTS 99, MEKK2wt PB1 HTS 168*, MEKK2 mut-MEK5 35, Arrestin-AP2 inh 25, MEKK2wt confirm 173, MEKK2mut confirm 38 and MEKK3 confirm 104.
Screening O=C(COC(=O)C1CCCCC1)Nc1ccc(N2CCCCC2)cc1 returned MEKK3 PB1 HTS 102, MEKK2wt PB1 HTS 150*, MEKK2 mut-MEK5 47*, Arrestin-AP2 inh 5, MEKK2wt confirm 129, MEKK2mut confirm 15 and MEKK3 confirm 101.
